From ChEMBL document CHEMBL3585276, “Topoisomerase I and II inhibitory activity, cytotoxicity, and structure-activity relationship study of dihydroxylated 2,6-diphenyl-4-aryl pyridines” (Bioorg Med Chem, 2015)

Assays:
[1] = target: T1, DNA topoisomerase 1 (Homo sapiens) (UniProt P11387); experiment: Inhibition of recombinant human DNA topoisomerase-1 assessed as relaxation of supercoiled DNA pBR322 at 100 uM after 30 mins by agarose gel electrophoresis relative to control
T1 sequence (whole entry): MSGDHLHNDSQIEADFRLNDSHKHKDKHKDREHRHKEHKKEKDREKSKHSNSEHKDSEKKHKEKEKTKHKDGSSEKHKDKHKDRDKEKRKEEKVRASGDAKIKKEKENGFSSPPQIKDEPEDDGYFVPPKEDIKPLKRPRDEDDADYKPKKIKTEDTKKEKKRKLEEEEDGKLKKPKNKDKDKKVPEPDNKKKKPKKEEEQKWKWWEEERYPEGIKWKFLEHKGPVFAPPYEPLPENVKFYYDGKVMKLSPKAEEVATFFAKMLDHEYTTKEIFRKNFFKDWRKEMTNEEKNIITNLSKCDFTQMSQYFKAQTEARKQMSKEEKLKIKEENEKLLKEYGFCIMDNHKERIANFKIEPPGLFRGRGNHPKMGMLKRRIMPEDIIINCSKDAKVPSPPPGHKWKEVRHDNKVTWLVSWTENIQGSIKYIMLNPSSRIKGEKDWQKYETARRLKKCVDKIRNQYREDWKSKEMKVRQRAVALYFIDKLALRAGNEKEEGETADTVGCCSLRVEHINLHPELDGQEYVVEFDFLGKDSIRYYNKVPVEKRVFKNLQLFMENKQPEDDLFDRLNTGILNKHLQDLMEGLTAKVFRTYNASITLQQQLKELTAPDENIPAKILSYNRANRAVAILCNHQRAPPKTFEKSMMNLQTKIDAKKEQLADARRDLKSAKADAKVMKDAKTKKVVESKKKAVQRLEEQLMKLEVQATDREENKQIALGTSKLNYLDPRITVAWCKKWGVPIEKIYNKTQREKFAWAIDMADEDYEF
Outline: (§1)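 Relaxation assay with 100 ng pBR322 plasmid DNA and 1 unit recombinant human topo I. Buffer was 10 mM Tris–HCl pH 7.9, 150 mM NaCl, 0.1% BSA, 1 mM spermidine and 5% glycerol, incubated 37 °C for 30 min with or without compound. Products were run on a 1% agarose gel in TAE at 15 V for 7 h and stained with ethidium bromide (0.5 µg/mL) for 30 min.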

[2] = target: T1, DNA topoisomerase 1 (Homo sapiens); experiment: Inhibition of recombinant human DNA topoisomerase-1 assessed as relaxation of supercoiled DNA pBR322 at 20 uM after 30 mins by agarose gel electrophoresis relative to control; outline: as §1
[3] = target: DNA topoisomerase 2-alpha (Homo sapiens) (UniProt P11388); experiment: Inhibition of recombinant human DNA topoisomerase-2alpha using supercoiled pBR322 plasmid DNA as substrate at 100 uM after 30 mins by agarose gel electrophoresis relative to control
Chain of DNA topoisomerase 2-alpha (Homo sapiens) (P11388 whole entry): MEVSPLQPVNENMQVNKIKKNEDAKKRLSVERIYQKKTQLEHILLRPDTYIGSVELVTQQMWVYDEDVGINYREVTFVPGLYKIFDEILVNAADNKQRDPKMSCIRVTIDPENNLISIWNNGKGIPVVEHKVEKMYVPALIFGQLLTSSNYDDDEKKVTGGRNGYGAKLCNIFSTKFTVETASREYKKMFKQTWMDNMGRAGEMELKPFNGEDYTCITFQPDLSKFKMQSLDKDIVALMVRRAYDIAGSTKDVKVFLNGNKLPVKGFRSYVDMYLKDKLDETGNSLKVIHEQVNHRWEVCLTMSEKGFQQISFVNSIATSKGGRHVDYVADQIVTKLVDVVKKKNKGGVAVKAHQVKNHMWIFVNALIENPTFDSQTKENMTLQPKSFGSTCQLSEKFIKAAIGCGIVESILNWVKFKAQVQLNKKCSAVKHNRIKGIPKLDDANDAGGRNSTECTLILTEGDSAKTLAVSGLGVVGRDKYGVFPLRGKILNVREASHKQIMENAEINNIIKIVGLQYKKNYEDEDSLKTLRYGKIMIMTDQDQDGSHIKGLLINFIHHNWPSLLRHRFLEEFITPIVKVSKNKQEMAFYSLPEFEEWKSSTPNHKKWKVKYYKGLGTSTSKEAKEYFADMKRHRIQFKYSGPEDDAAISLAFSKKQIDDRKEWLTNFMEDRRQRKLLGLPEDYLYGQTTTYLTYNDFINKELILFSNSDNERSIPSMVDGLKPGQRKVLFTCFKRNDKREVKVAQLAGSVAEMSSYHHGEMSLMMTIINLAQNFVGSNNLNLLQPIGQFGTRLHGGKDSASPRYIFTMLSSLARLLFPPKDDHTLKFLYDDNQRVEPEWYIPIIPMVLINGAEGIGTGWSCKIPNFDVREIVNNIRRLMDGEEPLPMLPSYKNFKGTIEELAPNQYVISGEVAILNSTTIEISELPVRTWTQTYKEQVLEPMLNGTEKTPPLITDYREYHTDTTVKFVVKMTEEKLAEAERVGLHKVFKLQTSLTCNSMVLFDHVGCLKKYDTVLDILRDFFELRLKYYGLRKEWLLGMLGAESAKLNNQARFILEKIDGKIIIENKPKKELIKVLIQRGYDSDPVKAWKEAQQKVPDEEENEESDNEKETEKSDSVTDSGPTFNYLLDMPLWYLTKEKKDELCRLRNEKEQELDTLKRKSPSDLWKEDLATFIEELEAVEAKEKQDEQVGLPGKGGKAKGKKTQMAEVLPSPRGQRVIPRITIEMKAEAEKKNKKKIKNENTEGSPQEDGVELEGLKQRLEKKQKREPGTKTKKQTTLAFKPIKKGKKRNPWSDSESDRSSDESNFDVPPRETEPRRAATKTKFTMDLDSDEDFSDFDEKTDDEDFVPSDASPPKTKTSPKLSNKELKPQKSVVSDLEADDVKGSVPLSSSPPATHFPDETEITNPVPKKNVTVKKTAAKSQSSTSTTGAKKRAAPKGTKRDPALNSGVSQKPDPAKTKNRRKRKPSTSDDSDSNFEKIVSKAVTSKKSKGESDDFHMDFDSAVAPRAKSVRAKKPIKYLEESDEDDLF
Outline: (§2)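 200 ng supercoiled pBR322 with 1 unit human topo II, incubated 30 min at 30 °C with or without compound in 10 mM Tris–HCl pH 7.9, 50 mM NaCl, 5 mM MgCl2, 1 mM EDTA, 1 mM ATP and 15 µg/mL BSA. Reaction was stopped with 7 mM EDTA and run on 1% agarose in TAE at 25 V. Gel was stained with ethidium bromide, visualized under UV, and supercoiled DNA quantitated densitometrically.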

[4] = target: DNA topoisomerase 2-alpha (Homo sapiens) (UniProt P11388); experiment: Inhibition of recombinant human DNA topoisomerase-2alpha using supercoiled pBR322 plasmid DNA as substrate at 20 uM after 30 mins by agarose gel electrophoresis relative to control; outline: as §2
[5] = tested on: DU-145; experiment: Cytotoxicity against human DU145 cells measured on day 4 by CCK8 assay; type: functional, cell-based; settings: DU-145, 96 h
Outline: (§3)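 Cells seeded at […], grown overnight in medium with 10% FBS at 37 °C under 5% CO2. On day 2 they were serum-starved 4 h, then exposed to graded compound concentrations. On day 4 CCK-8 was added for a further 4 h and absorbance read at 450 nm. IC50 came from a four-parameter logistic fit, mean ± SD of three experiments in triplicate.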

[6] = tested on: HCT-15; experiment: Cytotoxicity against human HCT15 cells measured on day 4 by CCK8 assay; type: functional, cell-based; settings: HCT-15, 96 h; outline: as §3
[7] = tested on: T47D; experiment: Cytotoxicity against human T47D cells measured on day 4 by CCK8 assay; type: functional, cell-based; settings: 96 h; outline: as §3
[8] = tested on: HeLa; experiment: Cytotoxicity against human HeLa cells measured on day 4 by CCK8 assay; type: functional, cell-based; settings: 96 h; outline: as §3

SMILES | inhibition [1] [%] | inhibition [2] [%] | inhibition [3] [%] | inhibition [4] [%] | IC50 [5] [nM] | IC50 [6] [nM] | IC50 [7] [nM] | IC50 [8] [nM]
Oc1cccc(-c2cc(-c3cccnc3)cc(-c3ccccc3O)n2)c1 | 1.9 | 0 | 55.2 | 8.1 | 5580 | 8280 | 6230 | 7530
Oc1ccc(-c2cc(-c3ccsc3)cc(-c3ccc(O)cc3)n2)cc1 | 61.7 | 7.5 | 81.2 | 57.9 | 2060 | 1040 | 1770 | 4370
Oc1cccc(-c2cc(-c3ccsc3)cc(-c3cccc(O)c3)n2)c1 | 59.2 | 4.5 | 88.1 | 23 | 1310 | 1630 | 1510 | 16600
Oc1cccc(-c2cc(-c3cccs3)cc(-c3ccccc3O)n2)c1 | 83.2 | 1.5 | 78.1 | 12.1 | 9300 | > 50000 | > 50000 | > 50000

More lines, main results first:

inhibition [1] [%] | inhibition [2] [%] | inhibition [3] [%] | inhibition [4] [%] | SMILES | IC50 [5] [nM] | IC50 [6] [nM] | IC50 [7] [nM] | IC50 [8] [nM]
35.4 | 0.1 | 62.5 | 1.5 | Oc1cccc(-c2cc(-c3ccccn3)cc(-c3ccccc3O)n2)c1 | 17000 | > 50000 | 2560 | 2020
72.2 | 2 | 76.4 | 30.2 | Oc1ccc(-c2cc(-c3cccs3)cc(-c3ccccc3O)n2)cc1 | > 50000 | > 50000 | > 50000 | > 50000
91.7 | 0 | 78.3 | 22.3 | Oc1cccc(-c2cc(-c3cccs3)cc(-c3cccc(O)c3)n2)c1 | 1630 | 3480 | 770 | 1690
100 | 1.5 | 92.8 | 21.8 | Oc1ccc(-c2cc(-c3ccco3)cc(-c3cccc(O)c3)n2)cc1 | 2070 | 840 | 1280 | 5170
8.7 | 5 | 65.8 | 25.7 | Oc1ccc(-c2cc(-c3cccnc3)cc(-c3ccc(O)cc3)n2)cc1 | 240 | 840 | 2030 | 600
